# GalR3 antag: blocks the human galanin receptor 3. AID 651719. hit rate 0.44% among 360,000. inhibition, % at 3 µM. HEK293 GalR3-CNG cAMP membrane potential fluorescence; galR3 body fused to GalR1 C-terminus. O60755;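 active = inhibition above the screen-wide average plus 3 SD, cut at about 13% in these data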;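 note: forskolin and galanin both at EC90 stimulate the cells; cAMP rise reported by CNG channel membrane potential dye signal; 0% = forskolin plus galanin with DMSO and 100% = forskolin alone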
# TAAR1 antagonist: antagonists of human TAAR1; Q96RJ0; CHO RD-HGA16 TAAR1, Fluo-8 calcium fluorescence, antagonist; inhibition, % at 3 µM; hit rate 1.5% among 360,000; AID 624466;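 active = inhibition above a per-plate cutoff, the mean inhibition of test compounds on that plate plus 3 SD, cut at about 49% in these data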;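 note: 0% = DMSO plus EC80 beta-PEA response and 100% = DMSO alone without agonist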
# Target sequence (Q96RJ0 whole entry, looked up): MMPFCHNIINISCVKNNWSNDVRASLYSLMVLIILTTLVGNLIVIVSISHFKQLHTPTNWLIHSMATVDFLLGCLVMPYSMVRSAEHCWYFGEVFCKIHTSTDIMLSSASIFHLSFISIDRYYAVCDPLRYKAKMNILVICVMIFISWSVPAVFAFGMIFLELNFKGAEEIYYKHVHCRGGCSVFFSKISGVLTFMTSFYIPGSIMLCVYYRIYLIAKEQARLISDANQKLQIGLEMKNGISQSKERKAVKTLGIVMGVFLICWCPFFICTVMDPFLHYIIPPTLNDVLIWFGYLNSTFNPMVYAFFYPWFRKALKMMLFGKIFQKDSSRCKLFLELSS
#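 Test system: hTAAR1-expressing CHO RD-HGA16 cells, Gα16-coupled; Probe or stimulus: EC80 β-phenethylamine stimulus; Compound dosing: single nominal final test compound concentration of 3 µM; Timing: 140 s kinetic read after compound, 140 s after agonist; Signal: Fluo-8 calcium-sensitive fluorescence; Measure: % inhibition of agonist calcium response; Controls: DMSO and EC80 PEA controls.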
# OX1R antag-1: antagonists of human orexin 1 receptor | O43613 | CHO/OX1R cells, Fluo-8 calcium fluorescence, orexin A | inhibition, % at 5 µM | hit rate 0.43% among 330,000;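 active = inhibition above its plate's threshold, mean inhibition of all tested compounds on the plate plus 3 SD, cut at about 37% in these data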;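 note: 0% = orexin A challenge wells and 100% = SB-334867-A antagonist wells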
# TAAR1 agonist: agonists of human TAAR1 | Q96RJ0 | CHO RD-HGA16 TAAR1, Fluo-8 calcium fluorescence; vehicle wells 0%, saturating PEA agonist 100% | activation, % at 3 µM | hit rate 0.99% among 360,000;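 active = activation above the mean activation of all test compounds in the run plus 3 SD, cut at about 38% in these data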
#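 System: CHO-derived RD-HGA16 cells with stable Gα16 and human TAAR1. Times: 17-24 h plating, Fluo-8 75 min 37 °C, 30 min RT. Measured by: calcium-sensitive Fluo-8 signal, excitation 470-495, emission 515-575 nm. Read-out basis: % activation relative to PEA EC100 response. Control set: DMSO and PEA EC100. Repeats: no replicates (n 1).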
# CHO parental Ca: counter-screen for OX1R antagonists: effect in parental CHO cells | inhibition, % at 5.6 µM | hit rate 0.63% among 330,000 | parental CHO-K1, ATP-induced calcium, Fluo-8 fluorescence;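 active = inhibition above that plate's mean sample inhibition plus 3 SD, cut at about 26% in these data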;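 note: 0% = ATP-challenged DMSO wells and 100% = DMSO wells without ATP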
#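 Test system: parental CHO cells; detection: calcium-sensitive Fluo-8 fluorescence; evaluation: percent inhibition of calcium signal; also added: ATP as calcium-mobilizing challenge; repeats: one well per compound; control set: ATP-challenged DMSO wells low, unchallenged DMSO wells high; compound: single nominal dose of 5.6 µM per compound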
# OX1R antag-2: blocks the human orexin 1 receptor; inhibition, % at 6.6 µM; AID 485270; hit rate 1.8% among 330,000; O43613; OX1R-expressing cells, FRET antagonist read-out; in the data active = inhibition mostly above about 38%, no sharp cut-off; inactive = mostly below about 40%;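 note: 0% = agonist challenge alone and 100% = reference antagonist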
# GalR3 antag conf: GalR3 (human) antagonism, confirmation. hit rate 59% among 1,600. HEK293 GalR3 CNG cAMP biosensor, membrane potential fluorescence; galR3 fused to GalR1 carboxy tail; challenged with forskolin and galanin at EC90. shares compounds with GalR3 antag. AID 652245. inhibition, % at 3 µM;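 active = inhibition above the primary screen's cutoff, the mean inhibition of all screened compounds plus 3 SD, cut at about 13% in these data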;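 note: 0% = forskolin plus galanin and 100% = forskolin alone with DMSO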
# CNG parental: counter-screen for GalR3 antagonists: nonspecific agonists in parental HEK-CNG cells; activation, % at 3 µM; HEK293-CNG parental cells, cAMP membrane potential fluorescence; normalised: DMSO wells 0%, forskolin wells 100%; hit rate 10% among 1,600; AID 652268; shares compounds with GalR3 antag; in the data active = activation above about 1.3%
# The depositor's hits bear a star; . = no result given; ! = not active in a repeat. Shown are actives, neighbours in structure and some others; about 4.2% of the full set was active somewhere.
SMILES,GalR3 antag,TAAR1 antagonist,OX1R antag-1,TAAR1 agonist,CHO parental Ca,OX1R antag-2,GalR3 antag conf,CNG parental
COc1ccc(NS(=O)(=O)c2ccc(N3CCOCC3)c(N)c2)cc1,83.9*,17.0,42.7,9.0,27.5,26.5,82.8*,-0.4
COc1ccc(-c2cn(-c3ccccc3)c3[n+]2CCS3)cc1,15.6*!,6.2,-17.6,2.1,-9.4,25.9,0.0,-0.1
COc1cccc(Cn2nc(C(=O)O)c3ccccc3c2=O)c1,19.1*,-11.3,-28.5,1.0,-2.1,24.0,15.6*,-0.2
O=C(Nc1ccc(S(=O)(=O)Nc2ccc(F)cc2)cc1)c1ccc(CN2CCOCC2)cc1,67.4*,23.2,13.8,14.7,15.2,28.0,109.5*,-1.3
CS(=O)(=O)N1CCN(c2ccc([N+](=O)[O-])cc2C(F)(F)F)CC1,17.6*,-17.0,-0.1,1.6,-11.2,30.5,13.6*,-0.1
CC(=O)Nc1ccc(S(=O)(=O)NC2=C(N3CCN(Cc4ccccc4)CC3)C(=O)c3ccccc3C2=O)cc1,5.1,36.6,-17.9,10.0,-16.7,33.8,.,.
COc1ccc(NS(=O)(=O)c2cccc(C(=O)N(C)Cc3cccs3)c2)cc1,-2.7,-12.5,-8.3,7.7,-6.4,25.8,.,.
O=C(Nc1ccc(OCc2ccccc2)cc1)Nc1ccccc1C(=O)NCCCN1CCOCC1,17.4*,10.1,-13.9,4.5,-12.1,4.3,8.0,-0.4
O=C(c1cc(S(=O)(=O)NCc2ccco2)ccc1Br)N1CCOCC1,0.5,-7.8,-11.3,2.3,-7.4,1.1,.,.
COc1ccc(C2=NN(c3nc(C(=O)O)cs3)C(O)(C(F)(F)F)C2)c(OC)c1 (stereo not drawn),66.4*,-3.9,-31.2,-1.8,-8.9,31.3,74.0*,0.5
O=C(Nc1nc(-c2ccc(Cl)cc2Cl)cs1)c1ccc(OCC2CCCO2)cc1 (stereo not drawn),92.5*,5.4,-20.7,-0.4,-14.1,12.2,109.3*,-0.6
O=C(C1=C[C@@H](c2coc3ccccc3c2=O)C[C@@H](OCc2ccc(CO)cc2)O1)N1CCN(Cc2ccc3c(c2)OCO3)CC1,-2.8,36.7,-17.0,12.1,-26.7,11.1,.,.
COCCCn1c(-c2ccc(OC)cc2)nc2c1c(=O)[nH]c(=O)n2Cc1ccccc1,13.7*,-12.3,-20.4,-5.0,-15.6,12.2,12.5,0.2
Cc1nnc(Sc2cc(NCCCO)c([N+](=O)[O-])c3nonc23)s1,20.7*,6.5,.,0.6,.,.,5.2,0.1
COc1cccc(/C=C/C(=O)OCC(=O)Nc2nnc(-c3ccccc3)o2)c1OC,12.6*,-16.7,.,-2.2,.,.,1.9,0.7
C#C[C@]1(OC(C)=O)CCC2C3CCC4=CC(=O)CC[C@@H]4C3CC[C@@]21C (stereo partly drawn),-3.7,36.2,-2.1,0.5,-7.6,13.3,.,.
CC(=O)Nc1ccc(OCC(=O)Nc2ccc(Cl)c(S(=O)(=O)N3CCOCC3)c2)cc1,31.1*,44.8,54.0*,13.6,29.0*,18.6,91.8*,-0.5
O=C(Nc1ccc(Cl)c(S(=O)(=O)N2CCOCC2)c1)c1ccncc1,42.7*,-1.4,-15.0,4.3,-7.0,2.6,7.1,-0.3
O=C(O)c1cccc(NC2=C(Cl)C(=O)c3ccccc3C2=O)c1,-7.5,9.5,.,-1.3,.,.,.,.
CCOC(=O)C1=C(c2ccccc2)NC(N)=NC1c1ccc(OCc2ccc(C(=O)OC)cc2)cc1 (stereo not drawn),-3.1,0.9,-8.6,1.1,-7.5,2.7,.,.
COc1cc(OC)c(C(=O)OCC(=O)Nc2cccc(S(=O)(=O)NC3=NCCCCC3)c2)cc1OC,-6.2,-19.1,.,10.1,.,.,.,.
O=C(Nc1ccc(S(=O)(=O)N2CCCC2)cc1)c1ccc(CN2CCOCC2)cc1,106.9*,10.8,-26.7,23.5,-9.0,11.9,64.1*,0.2

# Compound activity deposited in PubChem BioAssay by The Scripps Research Institute Molecular Screening Center.
